From ChEMBL document CHEMBL1123678, “Octahydropyrazino[2',3':3,4]pyrido[1,2-a]indoles. A new class of potent antihypertensive agents” (1987)
Activity calls are given as the source filed them. The rule behind the calls is not given here.

Experiments:
[1] = system: Rattus norvegicus; experiment: Antihypertensive activity was determined in cannulated spontaneously hypertensive rats(SHR) and heart rate response was reported to reduce by 10-25% after 4 hr at a peroral dose of 10 mg/kg; type: functional, organism-based; parameters: dose 10 mg/kg
[2] = system: Rattus norvegicus; experiment: Antihypertensive activity was determined in cannulated spontaneously hypertensive rats(SHR) and maximum decrease of mean arterial blood pressure (MABP) at 10 mg/kg oral dose; type: functional, Artery
Procedure, shortened: (§1)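 Cannulated SHR given compound by gastric gavage in 0.5% methylcellulose (5 mL/kg), doses 0.1–50 mg/kg, 4–8 animals per dose, after 1-h equilibration. MABP recorded for 4 h; maximal % decrease reported with time to peak effect. Significance by two-way analysis of variance.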

[3] = system: Rattus norvegicus; experiment: Antihypertensive activity was determined in cannulated spontaneously hypertensive rats(SHR) and maximum decrease of mean arterial blood pressure (MABP) at 2.5 mg/kg oral dose; type: functional, Artery; procedure, shortened: as §1
[4] = system: Rattus norvegicus; experiment: Antihypertensive activity was determined in cannulated spontaneously hypertensive rats(SHR) and heart rate response was reported to reduce by 10-25% after 4 hr at a peroral dose of 1.0 mg/kg; type: functional, organism-based; parameters: dose 1 mg/kg
[5] = system: Rattus norvegicus; experiment: Vasopressor responses to epinephrine as a measure of the alpha-1-adrenoceptor blocking activity at 2.5 mg/kg administered orally was reported to be reversed; type: functional, organism-based; parameters: dose 2.5 mg/kg
[6] = system: Rattus norvegicus; experiment: Vasopressor responses to epinephrine as a measure of the alpha-1-adrenoceptor blocking activity at 10 mg/kg administered orally was reported to be reversed; type: functional, organism-based; parameters: dose 10 mg/kg
[7] = system: Rattus norvegicus; experiment: Antagonism of vasopressor responses to epinephrine as a measure of the alpha-1-adrenoceptor blocking activity at 5 mg/kg administered orally was reported to be reversed; type: functional, organism-based; parameters: dose 5 mg/kg
[8] = system: Rattus norvegicus; experiment: Antihypertensive activity was determined in cannulated spontaneously hypertensive rats(SHR) and heart rate response was reported to reduce by 10-25% after 4 hr at a peroral dose of 2.5 mg/kg; type: functional, organism-based; parameters: dose 2.5 mg/kg
[9] = system: Rattus norvegicus; experiment: Antihypertensive activity was determined in cannulated spontaneously hypertensive rats(SHR) and heart rate response was reported to reduce by 10-25% after 4 hr at a peroral dose of 5 mg/kg; type: functional, organism-based; parameters: dose 5 mg/kg
[10] = system: Rattus norvegicus; experiment: Vasopressor responses to epinephrine as a measure of the alpha-1-adrenoceptor blocking activity at 1 mg/kg administered orally was reported to be antagonized; type: functional, organism-based; parameters: dose 1 mg/kg
[11] = system: Rattus norvegicus; experiment: Antihypertensive activity was determined in cannulated spontaneously hypertensive rats(SHR) and maximum decrease of mean arterial blood pressure (MABP) at 5 mg/kg oral dose; type: functional, Artery; procedure, shortened: as §1
[12] = system: Rattus norvegicus; experiment: Antihypertensive activity was determined in cannulated spontaneously hypertensive rats(SHR) and maximum decrease of mean arterial blood pressure (MABP) at 1 mg/kg oral dose; type: functional, Artery; procedure, shortened: as §1
[13] = system: Rattus norvegicus; experiment: Antihypertensive activity was determined in cannulated spontaneously hypertensive rats(SHR) and maximum decrease of mean arterial blood pressure (MABP) at 50 mg/kg oral dose; type: functional, Artery; procedure, shortened: as §1
[14] = system: Rattus norvegicus; experiment: Vasopressor responses to epinephrine as a measure of the alpha-1-adrenoceptor blocking activity at 1 mg/kg administered orally was reported to be reversed; type: functional, organism-based; parameters: dose 1 mg/kg
[15] = system: Rattus norvegicus; experiment: Antihypertensive activity was determined in cannulated spontaneously hypertensive rats(SHR) and heart rate response was reported to reduce by 10-25% after 4 hr at a peroral dose of 0.25 mg/kg; type: functional, organism-based; parameters: dose 0.25 mg/kg
[16] = system: Rattus norvegicus; experiment: Vasopressor responses to epinephrine as a measure of the alpha-1-adrenoceptor blocking activity at 0.25 mg/kg administered orally was reported to be reversed; type: functional, organism-based; parameters: dose 0.25 mg/kg
[17] = system: Rattus norvegicus; experiment: Antihypertensive activity was determined in cannulated spontaneously hypertensive rats(SHR) and maximum decrease of mean arterial blood pressure (MABP) at 25 mg/kg oral dose; type: functional, Artery; procedure, shortened: as §1
[18] = system: Rattus norvegicus; experiment: Vasopressor responses to epinephrine as a measure of the alpha-1-adrenoceptor blocking activity at 25 mg/kg administered orally was reported to have no change; type: functional, organism-based; parameters: dose 25 mg/kg
[19] = system: Rattus norvegicus; experiment: Vasopressor responses to epinephrine as a measure of the alpha-1-adrenoceptor blocking activity at 50 mg/kg administered orally was reported to be antagonized; type: functional, organism-based; parameters: dose 50 mg/kg
[20] = system: Rattus norvegicus; experiment: Antihypertensive activity was determined in cannulated spontaneously hypertensive rats(SHR) and marked bradycardia was reported at a dose of 50 mg/kg; type: functional, organism-based; parameters: dose 50 mg/kg
[21] = system: Rattus norvegicus; experiment: Vasopressor responses to epinephrine as a measure of the alpha-1-adrenoceptor blocking activity at 10 mg/kg administered orally was reported to have no change; type: functional, organism-based; parameters: dose 10 mg/kg
[22] = system: Rattus norvegicus; experiment: Vasopressor responses to epinephrine as a measure of the alpha-1-adrenoceptor blocking activity at 25 mg/kg administered orally was reported to be slightly; type: functional, organism-based; parameters: dose 25 mg/kg
[23] = system: Rattus norvegicus; experiment: Vasopressor responses to epinephrine as a measure of the alpha-1-adrenoceptor blocking activity at 10 mg/kg administered orally was reported to be potentiated; type: functional, organism-based; parameters: dose 10 mg/kg
[24] = system: Rattus norvegicus; experiment: Antihypertensive activity was determined in cannulated spontaneously hypertensive rats(SHR) and activity rating was given with respect to MABP values at 25 mg/kg oral dose;MABP reduced by 15-25% and an appreciable antihypertensive at 2.5-5 mg/kg; type: functional, organism-based; parameters: dose 25 mg/kg
[25] = system: Rattus norvegicus; experiment: Antihypertensive activity was determined in cannulated spontaneously hypertensive rats(SHR) and heart rate response was reported to reduce by 10-25% after 4 hr at a peroral dose of 25 mg/kg; type: functional, organism-based; parameters: dose 25 mg/kg
[26] = system: Rattus norvegicus; experiment: Antihypertensive activity was determined in cannulated spontaneously hypertensive rats(SHR) and marked bradycardia was reported at a dose of 10 mg/kg; type: functional, organism-based; parameters: dose 10 mg/kg
[27] = system: Rattus norvegicus; experiment: Antihypertensive activity was determined in cannulated spontaneously hypertensive rats(SHR) and heart rate response was reported to be reduce by 10-25% after 4 hr at a dose of 50 mg/kg; type: functional, organism-based; parameters: dose 50 mg/kg

Br.CCCN1CCN(CCC)C2c3c(C)c4ccccc4n3CCC21 (configuration not stated)
HR [1]: Heart rate response was reported to reduce by 10-25% after 4 hr at a peroral dose of 1.0 mg/kg | Decrease in MABP [2]: 18% | Decrease in MABP [3]: 16% | HR [4]: Heart rate response was reported to reduce by 10-25% after 4 hr at a peroral dose of 1.0 mg/kg | Activity [5]: Antagonism reversed | Activity [6]: Antagonism reversed | Activity [7]: Antagonism reversed | HR [8]: Heart rate response was reported to reduce by 10-25% after 4 hr at a peroral dose of 1.0 mg/kg | HR [9]: Heart rate response was reported to reduce by 10-25% after 4 hr at a peroral dose of 1.0 mg/kg | Activity [10]: Antagonism reversed | Decrease in MABP [11]: 12% | Decrease in MABP [12]: 13%

Cc1c2n(c3ccccc13)CCC1C2N(C)CCN1C.Cl.Cl (configuration not stated)
Decrease in MABP [13]: 12%

CCN1CCN(C(C)C)C2CCn3c(c(C)c4ccccc43)C21 (configuration not stated)
Decrease in MABP [2]: 56% | Decrease in MABP [3]: 52% | HR [4]: Heart rate response was reported to reduce by 10-25% after 4 hr at a peroral dose of 0.25 mg/kg | Activity [5]: Vasopressor response reversed | Activity [6]: Vasopressor response reversed | Activity [14]: Vasopressor response reversed | HR [8]: Heart rate response was reported to reduce by 10-25% after 4 hr at a peroral dose of 0.25 mg/kg | HR [15]: Heart rate response was reported to reduce by 10-25% after 4 hr at a peroral dose of 0.25 mg/kg | Activity [16]: Vasopressor response reversed | Decrease in MABP [12]: 40%

Br.Br.CCN1CCNC2c3c(C)c4ccccc4n3CCC21 (configuration not stated)
Decrease in MABP [2]: 23% | Decrease in MABP [17]: 26% | Activity [18]: inactive | Decrease in MABP [13]: 31% | Activity [19]: Vasopressor response antagonized | HR [20]: Heart rate response was reported to reduce by 10-25% after 4 hr at a peroral dose of 25 mg/kg | Activity [21]: inactive

Cc1c2n(c3ccccc13)CCC1NCCNC21 (configuration not stated)
Activity [22]: Vasopressor response potentiated | Decrease in MABP [2]: 19% | Decrease in MABP [17]: 27% | Activity [23]: Vasopressor response potentiated | Activity rating [24]: MABP reduced by 15-25% and an appreciable antihypertensive at 2.5-5 mg/kg | HR [25]: Heart rate response was reported to reduce by 10-25% after 4 hr at a peroral dose of 25 mg/kg

CCN1CCN(CC)C2c3c(C)c4cc(Br)ccc4n3CCC21.Cl (configuration not stated)
Decrease in MABP [2]: 15% | Activity [6]: Vasopressor response reversed

Br.CCCN1CCN(C(C)C)C2CCn3c(c(C)c4ccccc43)C21 (configuration not stated)
Decrease in MABP [2]: 40% | Decrease in MABP [3]: 25% | Activity [5]: Vasopressor response reversed | Activity [6]: Vasopressor response reversed | Activity [14]: Vasopressor response reversed | HR [26]: Heart rate response was reported to reduce by 10-25% after 4 hr at a peroral dose of 1.0 mg/kg | Decrease in MABP [12]: 19%

Cc1c2n(c3ccccc13)CCC1C2N(C)CCN1C (configuration not stated)
HR [1]: Heart rate response was reported to reduce by 10-25% after 4 hr at a peroral dose of 10 mg/kg | Activity [6]: Vasopressor response reversed | Activity [19]: Vasopressor response antagonized | HR [9]: Heart rate response was reported to reduce by 10-25% after 4 hr at a peroral dose of 10 mg/kg | HR [27]: Heart rate response was reported to be reduce by 10-25% after 4 hr at a dose of 50 mg/kg

CCN1CCN(CC)[C@H]2c3c(C)c4ccccc4n3CC[C@H]21.Cl.Cl
Decrease in MABP [13]: 25% | HR [27]: Heart rate response was reported to be reduce by 10-25% after 4 hr at a dose of 25 mg/kg
